# Laboratory results reported in the array DNA melting data of Ke et al. (doi:10.1101/2024.01.08.574731).
# Assays:
# [1] = folding enthalpy; higher = less favourable; fluorescence melt of hairpins on a sequencing array, two-state fit; conditions: sodium 0.088 M
# How it was run: (§1)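 To match UV melts, fitted temperatures were raised by 9.35 °C. These fits were bootstrapped two-state models that gave melting temperature and folding enthalpy, combined by inverse variance over four replicates. The input was normalised Cy3 fluorescence of library hairpins with annealed Cy3 and quencher oligos on a sequenced MiSeq flow cell, imaged in 50 mM Na-HEPES pH 8.0, 25 mM NaCl in 2.5 °C steps up to 60 °C.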
# [2] = melting temperature; fluorescence melt of hairpins on a sequencing array, two-state fit, raised by 9.35 °C to match UV melts; conditions: sodium 0.088 M
# How it was run: as §1
Sequence,folding enthalpy [1],Tm [2]
GAGCACACGAAAGTGCTC (((..(((....)))))),-33.4 kcal/mol,57.8 °C
GACCGCGAAAGCGGAGTC ((((((....)))..))),-7.63 kcal/mol,40.6 °C
GCGGAATGCCGC ((((....)))),-24.3 kcal/mol,53 °C
GATCCCACTAGGGATC ((((((....)))))),-33.1 kcal/mol,65.9 °C
GCCCGAGGAAACCCGAGC ((.((.(....).)).)),-17.1 kcal/mol,30.8 °C
GTTAAAGCGAAAGCTAAC (((..(((....)))))),-10.3 kcal/mol,35.6 °C
GATCTCTTGGAGATC ((((((...)))))),-37.8 kcal/mol,54.4 °C
GGGTAAGGAAACTTACCC (((((((....))))))),-44.9 kcal/mol,58.6 °C
GCACACGAAAGTGCTGC ((((((....))).))),-34 kcal/mol,54.7 °C
GAAATTGGAAACAGTTTC ((((.((....)).)))),-26.4 kcal/mol,34.2 °C
GCAGTCGGAAACAACTGC (((((.(....).))))),-32.9 kcal/mol,46.1 °C
GATCTCCCCGGAGATC ((((((....)))))),-35.1 kcal/mol,57.6 °C
GCGCGAGGAAACCCGCAC (.(((.(....).))).),-16.8 kcal/mol,38.1 °C
GAGAGCGAAAGCTGACTC ((((((....)))..))),-13.3 kcal/mol,32.3 °C
GGACGTGGAAACACGTTC (.(((((....))))).),-23 kcal/mol,53.7 °C
GCCACGCGAAAGCGACGC ((..(((....)))..)),-11.8 kcal/mol,39.8 °C
GAAACCGAAAGGTTATTC ((((((....)))..))),-12.4 kcal/mol,29.6 °C
GACTGCGAAAGCATGGTC ((((((....)))..))),-14.9 kcal/mol,42.7 °C
GGGGAGCGAAAGCTGCCC (((.(((....))).))),-23.8 kcal/mol,68.8 °C
GTGAATCGAAAGATCAC (((.(((....)))))),-26.3 kcal/mol,45.3 °C
GCTGCACGAAAGTGAGC (((.(((....)))))),-18.8 kcal/mol,51.3 °C
GGGTCCGAAAGGAAACCC ((((((....)))..))),-22.8 kcal/mol,50.2 °C
GATCGGCCCTCCGATC ((((((....)))))),-39.9 kcal/mol,56.7 °C

Sequence,folding enthalpy [1],Tm [2]
AAGAGGAAACTCTT (((((....))))),-9.65 kcal/mol,28 °C
GGGATGGGAAACTGTCCC ((((..(....)..)))),-31.3 kcal/mol,43.5 °C
GTACTGGGAAACTAGTAC (((((.(....).))))),-36.8 kcal/mol,42.2 °C
GGGTTCGGAAACGAATCC ((.((((....)))).)),-44 kcal/mol,53.7 °C
GATCATGCTCATGATC ((((((....)))))),-44.1 kcal/mol,51.3 °C
GCGTAAGCACGC ((((....)))),-9.59 kcal/mol,59.6 °C
GATCCGGTGACGGATC ((((((....)))))),-38.9 kcal/mol,67.3 °C
GGACATCGAAAGATTCC (((.(((....)))))),-26.4 kcal/mol,38.6 °C
GATCAGCTATCTGATC ((((((....)))))),-34.7 kcal/mol,49.3 °C
GCGTCCAACGC ((((...)))),-19.9 kcal/mol,53.6 °C
CGCTCGGAAACGACGCG ((((((....))).))),-34.6 kcal/mol,51.1 °C
GATCCAAACTTGGATC ((((((....)))))),-39.4 kcal/mol,53.1 °C
GCGATGCGAAAGCATGGC ((.((((....)))).)),-21.2 kcal/mol,64.6 °C
GTTTTTGGAAACAAAAAC (((((((....))))))),-41.9 kcal/mol,51.5 °C
GCTCCCGAAAGGGGGAGC ((((((....)))..))),-23.8 kcal/mol,64.5 °C
GGCAATGCGAAAGCAGCC (((..(((....)))))),-17.7 kcal/mol,57.6 °C
GCAAAACGAAAGTTCTGC (((.(((....))).))),-27.8 kcal/mol,40.7 °C
GATCTATACATAGATC ((((((....)))))),-37.1 kcal/mol,46.4 °C
GATCTGTGGCAGATC ((((((...)))))),-30.3 kcal/mol,49.1 °C
GAGATAGGAAACTATCCC (.(((((....))))).),-16.4 kcal/mol,30.1 °C
GATCTGTGTGCAGATC ((((((....)))))),-46.9 kcal/mol,56.4 °C
GGAGGGAAACCTCC (((((....))))),-26.3 kcal/mol,54.7 °C
GATCTTAAAAAGATC ((((((...)))))),-27.5 kcal/mol,42.7 °C

Sequence,folding enthalpy [1],Tm [2]
GGCGTCGAAAGACAGGCC ((((((....)))..))),-31.3 kcal/mol,55 °C
GCTAGTCGAAAGACAAGC (((.(((....))).))),-34.7 kcal/mol,51.8 °C
GATCTATGTTTAGATC ((((((....)))))),-32.9 kcal/mol,43.9 °C
GAGCGCGAAAGCGTTCTC ((((((....)))..))),-18.1 kcal/mol,66.8 °C
GATCCAACGTTGGATC ((((((....)))))),-58.1 kcal/mol,55.6 °C
GATTGGCGAAAGCCTATC (((.(((....))).))),-19.8 kcal/mol,48.8 °C
GCTGGTGGAAACGTCAGC ((((..(....)..)))),-23.9 kcal/mol,43.3 °C
GCGGGGGCGAAAGCCCGC (((..(((....)))))),-11.4 kcal/mol,65.1 °C
GCTTGATCGAAAGATAGC (((..(((....)))))),-17.7 kcal/mol,29.4 °C
CGATCCGGAAACGGGTCG (((.(((....))).))),-38.8 kcal/mol,57.2 °C
GATCTTTTTTAAGATC ((((((....)))))),-35.2 kcal/mol,45.2 °C
GTAATCCGAAAGGAGTAC (((.(((....))).))),-28.5 kcal/mol,49.9 °C
GTATTAGGAAACTAGTAC (((.(((....))).))),-16.2 kcal/mol,29 °C
GAACGCGAAAGCGCATTC ((((((....)))..))),-7.58 kcal/mol,25.9 °C
GGACCCGAAAGGGATTCC ((((((....)))..))),-12.2 kcal/mol,37.5 °C
GGCTTAGCGAAAGCTGCC (((..(((....)))))),-23 kcal/mol,52.5 °C
GGGAACGAAAGTTTCCC ((((((....))).))),-31.5 kcal/mol,52.9 °C
GAATGTGGAAACACACTC ((.((((....)))).)),-11.6 kcal/mol,29.8 °C
GACACCGAAAGGTACGTC ((((((....)))..))),-14.1 kcal/mol,35.8 °C
GAGGGAGGAAACTCCTTC ((.((((....)))).)),-19.7 kcal/mol,38.3 °C
GACGCCCGAAAGGGTGTC (((.(((....))).))),-35.5 kcal/mol,69.3 °C
GATCACGTTGTGATC ((((((...)))))),-38.1 kcal/mol,60.1 °C
GATTGCGAAAGCAGATC ((((((....))).))),-15.8 kcal/mol,42.9 °C
